Most compounds without a hit are left out; they make up all but 2.3% or so of the library.
OXTR potentiator = human OXTR potentiation; CHO-OTR cells, Fluo-8 calcium fluorescence, potentiator mode; 0% = oxytocin EC15, 100% = EC100; activation, % at 3 µM; hit rate 0.061% among 320,000; AID 2445;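 active means activation above that plate's cutoff, the mean activation of tested compounds plus 3 SD, cut at about 6.6% in these data, passing the limit was not always enough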;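 further: 100% uses oxytocin at 75 nM as the full agonist control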
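Material: CHO-OTR cells, human receptor; compound dosing: single dose, 3.0 µM nominal final compound concentration; schedule: 6 min compound pre-incubation at room temperature, 100 s kinetic read; measured by: kinetic Fluo-8 calcium fluorescence; read-out basis: % activation vs EC15 and EC100 oxytocin; controls: EC15 oxytocin alone as 0%, 75 nM oxytocin as 100%; replicates: singlicate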
V1aR counter = activates human V1a receptor in oxytocin agonist counter-screen; CHO-V1R cells, Fluo-8 calcium fluorescence, agonist mode; 0% DMSO, 100% 3 nM vasopressin; activation, % at 3 µM; hit rate 0.25% among 320,000;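 active means activation above the mean activation of all tested compounds plus 3 SD, per screening run, cut at about 20% in these data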;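 further: signal is peak over basal fluorescence ratio across a 100 second FLIPR read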
OXTR agonist = human OXTR agonism; P30559; activation, % at 3 µM; CHO-OTR cells, Fluo-8 calcium fluorescence; normalized: DMSO 0%, oxytocin 100%; hit rate 0.32% among 320,000; AID 2435;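 active means activation above the mean of all tested compounds plus 3 SD, cutoff set per screening run, cut at about 20% in these data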;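 further: peak over basal fluorescence ratio from a 100 s FLIPR kinetic read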
TAAR1 antagonist = antagonists of human TAAR1. Q96RJ0. inhibition, % at 3 µM. CHO RD-HGA16 TAAR1, Fluo-8 calcium fluorescence, antagonist. hit rate 1.5% among 360,000. AID 624466;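 active means inhibition above a per-plate cutoff, the mean inhibition of test compounds on that plate plus 3 SD, cut at about 49% in these data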;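 further: 0% = DMSO plus EC80 beta-PEA response and 100% = DMSO alone without agonist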
Target sequence (Q96RJ0 whole entry, looked up): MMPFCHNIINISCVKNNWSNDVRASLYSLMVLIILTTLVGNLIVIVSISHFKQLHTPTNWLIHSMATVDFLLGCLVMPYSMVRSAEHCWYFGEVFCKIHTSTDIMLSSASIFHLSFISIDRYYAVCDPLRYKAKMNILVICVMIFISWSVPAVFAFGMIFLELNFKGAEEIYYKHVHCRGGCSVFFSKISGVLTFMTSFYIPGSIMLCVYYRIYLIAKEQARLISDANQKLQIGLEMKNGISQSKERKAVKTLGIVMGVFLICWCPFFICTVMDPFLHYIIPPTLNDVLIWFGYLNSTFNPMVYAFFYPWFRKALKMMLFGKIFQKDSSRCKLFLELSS
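System: CHO RD-HGA16 cells bearing hTAAR1. Reagent: EC80 β-phenethylamine stimulus. Schedule: seeding 17-24 h prior, 75-min 37 °C, 30-min RT dye loading. Signal: Fluo-8 intracellular calcium dye fluorescence, real-time kinetic reads. Read-out: % inhibition from peak post-agonist over basal fluorescence ratio. Benchmarks: vehicle wells and EC80 agonist wells. Replicates: n of 1.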
TAAR1 agonist = human TAAR1 agonism. AID 624467. hit rate 0.99% among 360,000. activation, % at 3 µM. Q96RJ0. CHO RD-HGA16 TAAR1, Fluo-8 calcium fluorescence; vehicle wells 0%, saturating PEA agonist 100%;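 active means activation above the mean activation of all test compounds in the run plus 3 SD, cut at about 38% in these data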
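Assay system – CHO-derived RD-HGA16 cells with stable Gα16 and human TAAR1 · Compound dosing – one-point dosing at 3 µM (nominal) · Incubation – 17-24 h seeding, 75 min 37 °C dye, 30 min RT · Measured by – kinetic Fluo-8 calcium fluorescence · Control set – DMSO vehicle as 0%, PEA at EC100 as 100% · Repeats – single well for each compound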
V1aR agonist cf = human V1a receptor agonism, confirmation; activation, % at 3 µM; shares compounds with V1aR counter; hit rate 20% among 180; CHO-V1R cells, Fluo-8 calcium fluorescence, agonist;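 active means average activation exceeds primary screen hit cutoff, cut at about 21% in these data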;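 further: peak over basal fluorescence ratio during a 100 s FLIPR read; 0% = DMSO only wells and 100% = 3 nM vasopressin wells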
OXTR ag counter = activates oxytocin receptor in V1a agonist counter-screen | activation, % at 3 µM | shares compounds with V1aR counter | CHO-OTR cells, Fluo-8 calcium fluorescence | hit rate 10% among 180;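 active means mean activation over three repeats above the cutoff from the earlier oxytocin receptor agonist screen, cut at about 20% in these data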;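 further: peak over minimum fluorescence ratio within a 100 second FLIPR read; 0% = DMSO only wells and 100% = oxytocin high control wells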
* hit, by the source's call; . = no result given.

SMILES	OXTR potentiator	V1aR counter	OXTR agonist	TAAR1 antagonist	TAAR1 agonist	V1aR agonist cf	OXTR ag counter
CC(OC(=O)/C(C#N)=C/c1ccc(N(C)C)cc1)C(=O)N(C)Cc1ccccc1 (centres undefined)	-17	30*	18	43	16	32*	19
COc1ccc(OC)c(C2=NS(=O)(=O)N(C)C(C(=O)NCc3cccs3)=C2)c1	-9	22*	16	26	43*	11	25*
CCC(C)(C)c1ccc(OCCCC[n+]2cccc(C)c2C)c(C(C)(C)CC)c1	-14	31*	17	-16	21	7	3
CN(N)c1nc(C(F)(F)F)nc2ccccc12	-2	-1	-2	5	11	.	.
CC(=O)c1cccc(NC(=O)c2ccoc2C)c1	-2	1	0	7	6	.	.
O=C(CN1CCN(Cc2ccccc2)CC1)N1CCN(c2ccccc2)CC1	1	1	1	-2	6	.	.
CCN(CCn1cccn1)C(=O)CC1C(=O)NCCN1CC1CCCCC1 (centres undefined)	-6	0	0	27	3	.	.
CCn1c(SCC(=O)OC)nc2sc3c(c2c1=O)CCC3	5	-1	-2	-12	7	.	.
CCOC(=O)c1c(NC(=O)CSc2nc3ccc(C)cc3[nH]2)sc2c1CC(C)(C)NC2(C)C	-14	22*	15	-7	18	2	9
C#CCOCCOCCOCCNc1nc(N2CCN(C(=O)CCCCCCCCCCNC(=O)[C@H](CCCCN)n3cc(C)nn3)CC2)nc(N2CCN(C(=O)CCCCCCCCCCNC(=O)[C@@H]([C@H](C)O)n3cc(C)nn3)CC2)n1	-12	31*	10	.	.	8	2
COc1cc(CNC2CCCC2)cc(Cl)c1OCc1ccc(F)cc1	-11	11	13	-2	23	.	.
COCCNc1nc(NCc2ccccc2OC)c2sccc2n1	.	.	.	3	2	.	.
CCOc1ccc(/C=N/NC(=O)c2ccc(Cn3cc([N+](=O)[O-])cn3)o2)cc1	-11	3	1	6	1	.	.
Nc1nc(-c2ccc(Cl)cc2)nnc1-c1ccc(Br)cc1	-4	0	-3	-13	-2	.	.
CCOC(=O)c1csc(NC(=O)COc2ccc(Cl)cc2Cl)n1	-8	22*	10	2	14	5	10
Cc1ccc2[nH]c(C(=O)N/N=C/c3ccccc3O)c(C)c2c1	-16	22*	5	1	7	1	0
C#CCOCCOCCOCCNc1nc(N2CCN(C(=O)CCCCCCCCCCNC(=O)[C@@H](CCC(=O)O)n3cc(CCCCCN)nn3)CC2)nc(N2CCN(C(=O)CCCCCCCCCCNC(=O)[C@H](CCCCN)n3cc(C[C@@H](C)CC)nn3)CC2)n1	-16	45*	7	.	.	44*	9
COCCn1c(SCC(=O)N2CCCCCC2)nc2c([nH]c3ccccc32)c1=O	-2	0	-1	14	1	.	.
N#CC1=C(N)SC(N)=C(C#N)C1c1ccoc1	-8	5	5	.	.	.	.
C=CCn1c(C)c(/C=C/c2cc[n+](C)cc2)c2ccccc21	-15	25*	7	-18	9	6	10
c1ccc(Nc2ccccc2Nc2ccccn2)nc1	-5	49*	10	-11	5	0	-1
CS(=O)(=O)c1ccc(Cl)c(NC(=O)COC(=O)CCc2c[nH]c3ccccc23)c1	-19	28*	9	27	11	3	4
Cc1ccc2c(c1)N(CC(=O)Nc1c(C)cccc1C)C(=O)c1cccnc1O2	-7	1	0	-23	3	.	.
COc1ccc(Cc2nnc(NC(=O)Nc3ccccc3OC)s2)cc1	-4	4	10	-14	3	.	.
CC(OC(=O)c1ncc(Cl)c(Cl)c1Cl)C(=O)NC1(C#N)CCCCC1 (centres undefined)	-7	-1	-2	-6	0	.	.
SMILES	OXTR potentiator	V1aR counter	OXTR agonist	TAAR1 antagonist	TAAR1 agonist	V1aR agonist cf	OXTR ag counter
CCc1ccc(NC(=O)N(CCCN2CCOCC2)C(C)c2cc3cccc(OC)c3o2)cc1 (centres undefined)	4	22*	-2	-30	0	0	-1
Cc1nnc(-c2ccccc2)c(=O)n1/N=C/c1c(O)ccc2ccccc12	-12	25*	16	20	21	24*	22*
O=C(Nc1cccc(Cl)c1)Nc1ccc2nccnc2c1	-15	23*	14	58*	47*	10	10
ONC(=Nc1ccccc1Cl)c1ccccc1Cl	-10	20*	3	-22	1	1	2
Cc1c(O)ccc2c(=O)c(-c3nncn3-c3ccccc3)coc12	-6	0	0	-32	4	.	.
CNC(=O)c1[nH]cnc1C(=O)Nc1ccccn1	-1	43*	3	-6	5	1	0
CCOc1ccc(-c2cc(C(=O)N3CCN(c4ccccn4)CC3)c3ccccc3n2)cc1	-1	0	-1	31	11	.	.
C=CCn1cc(CN2CCC(C(=O)Nc3cccc(-c4cccc(Cl)c4)c3)CC2)c(C)n1	-8	22*	5	-19	12	0	0
CCc1ccc(N=Nc2ccc(O)c3[nH]cnc23)cc1	-8	23*	14	46	12	26*	16
O=C(c1cccc(C(F)(F)F)c1)C1CCCN(C(=O)CN2CCCC2=O)C1 (centres undefined)	-7	1	1	-4	6	.	.
O=C(NCCCN1CCOCC1)c1ccc(S(=O)(=O)Nc2cccc(C(F)(F)F)c2)cc1	-4	0	1	-6	2	.	.
O=C(CO/N=C/c1ccccc1OC(F)F)N1CCc2ccccc21	-6	0	-1	7	7	.	.
COc1ccc(Nc2cc(C)nc(N)n2)cc1	-4	0	1	0	18	.	.
Cc1ccc(CNC(=O)c2cccc3c2C(=O)c2ccc(N4CCCCC4)cc2S3(=O)=O)cc1	-5	22*	14	71*	47*	19	10
C#CCOCCOCCOCCNc1nc(N2CCN(C(=O)CCCCCCCCCCNC(=O)Cn3cc(CCCCCN)nn3)CC2)nc(N2CCN(C(=O)CCCCCCCCCCNC(=O)Cn3cc(C[C@@H](C)O)nn3)CC2)n1	-13	27*	10	.	.	8	4

Screening results (PubChem)
